Laboratory results published in ChEMBL document CHEMBL3526028 (Drug Metab Dispos, 2013).

Columns and labels:
[1] = Drug uptake in mouse brain ipsilateral cerebrum assessed as radiolabelled compound after 30 mins at 0.1 uM, intracerebral microinjection in presence 100 mM probenecid OAT inhibitor; type: ADME, tissue-based; conditions: in vivo, other, 0.5 h
Procedure, shortened: (§1)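 Male C57BL/6 wild-type mice under ketamine 100 mg/kg plus xylazine 10 mg/kg i.p., on a stereotaxic frame. 0.2 µL was injected over 2 min into the S2 cortex, 3.8 mm lateral to bregma and 2.5 mm deep. Injectate: [3H]-drug plus [14C]-carboxyl-inulin, 10 nCi/ml each, in ECF buffer pH 7.4. Needle held 4 min. Ipsilateral cerebrum harvested at 30 min and counted by scintillation. Retention normalized to inulin. n=3-4.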

[2] = Elimination rate constant mouse brain at 10 nCi/ml
[3] = Drug uptake in mouse brain ipsilateral cerebrum assessed as radiolabelled compound after 30 mins at 0.1 uM, intracerebral microinjection in presence 100 mM benzylpenicillin OAT inhibitor; type: ADME, tissue-based; conditions: in vivo, other, 0.5 h; procedure, shortened: as §1
Mus musculus [4] = assay: Brain efflux index in wild type mouse assessed as transport of compound from ipsilateral cerebrum to the circulating blood across the blood-brain barrier at 10 nCi/ml, intracerebral microinjection after 30 mins in presence 100 mM benzylpenicillin OAT inhibitor relative to wild type; conditions: other, 0.5 h
[5] = Drug uptake in mouse brain ipsilateral cerebrum assessed as radiolabelled compound after 30 mins at 0.1 uM, intracerebral microinjection in presence of 1 mM unlabelled compound; type: ADME, tissue-based; conditions: in vivo, other, 0.5 h; procedure, shortened: as §1
Mus musculus [6] = assay: Brain efflux index in Bcrp1 deficient mouse assessed as transport of compound from ipsilateral cerebrum to the circulating blood across the blood-brain barrier at 10 nCi/ml, intracerebral microinjection after 30 mins relative to wild type; type: ADME, organism-based; conditions: other, 0.5 h
Procedure, shortened: (§2)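 Intracerebral microinjection under ip ketamine (100 mg/kg)/xylazine (10 mg/kg). Stereotaxic needle at 3.8 mm lateral to bregma, 2.5 mm deep, into S2 cortex. 0.2 µL [3H]-drug (10 nCi/ml) with [14C]-carboxyl-inulin (10 nCi/ml) in ECF buffer pH 7.4 given over 2 min. Ipsilateral cerebrum taken at set times, homogenised in 5% BSA and counted by scintillation. Retained/injected ratio normalised to inulin; n=3-4.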

Mus musculus [7] = assay: Brain efflux index in wild type mouse assessed as transport of compound from ipsilateral cerebrum to the circulating blood across the blood-brain barrier at 10 nCi/ml, intracerebral microinjection after 30 mins in presence 100 mM probenecid OAT inhibitor relative to wild type; conditions: other, 0.5 h
Mus musculus [8] = assay: Brain efflux index in Bcrp1 deficient mouse assessed as transport of compound from ipsilateral cerebrum to the circulating blood across the blood-brain barrier at 10 nCi/ml, intracerebral microinjection after 30 mins; type: ADME, organism-based; conditions: other, 0.5 h; procedure, shortened: as §2
Mus musculus [9] = assay: Brain efflux index in wild type mouse assessed as transport of compound from ipsilateral cerebrum to the circulating blood across the blood-brain barrier at 10 nCi/ml, intracerebral microinjection after 30 mins in presence of 1 mM unlabelled compound relative to wild type; conditions: other, 0.5 h
Mus musculus [10] = assay: Brain efflux index in wild type mouse assessed as transport of compound from ipsilateral cerebrum to the circulating blood across the blood-brain barrier at 10 nCi/ml, intracerebral microinjection after 30 mins in presence of 50 mM unlabelled compound relative to wild type; conditions: other, 0.5 h
[11] = Drug uptake in mouse brain ipsilateral cerebrum assessed as radiolabelled compound after 30 mins at 0.1 uM, intracerebral microinjection; type: ADME, tissue-based; conditions: in vivo, other, 0.5 h; procedure, shortened: as §1
Mus musculus [12] = assay: Brain efflux index in wild-type mouse assessed as transport of compound from ipsilateral cerebrum to the circulating blood across the blood-brain barrier at 10 nCi/ml, intracerebral microinjection after 30 mins in presence of 50 mM unlabelled compound; conditions: other, 0.5 h
Brain [13] = assay: Efflux clearance mouse brain measured per gm of tissue at 0.3 uCi/ml by in vitro brain slice uptake technique; type: ADME
Mus musculus [14] = assay: Brain efflux index in wild type mouse assessed as transport of compound from ipsilateral cerebrum to the circulating blood across the blood-brain barrier at 10 nCi/ml, intracerebral microinjection after 30 mins; type: ADME, organism-based; conditions: other, 0.5 h; procedure, shortened: as §2
Mus musculus [15] = assay: Brain efflux index in wild-type mouse assessed as transport of compound from ipsilateral cerebrum to the circulating blood across the blood-brain barrier at 10 nCi/ml, intracerebral microinjection after 30 mins in presence 100 mM probenecid OAT inhibitor; conditions: other, 0.5 h
Mus musculus [16] = assay: Brain efflux index in wild-type mouse assessed as transport of compound from ipsilateral cerebrum to the circulating blood across the blood-brain barrier at 10 nCi/ml, intracerebral microinjection after 30 mins in presence 100 mM benzylpenicillin OAT inhibitor; conditions: other, 0.5 h
Mus musculus [17] = assay: Brain efflux index in Mrp2 deficient mouse assessed as transport of compound from ipsilateral cerebrum to the circulating blood across the blood-brain barrier at 10 nCi/ml, intracerebral microinjection after 60 mins; type: ADME, organism-based; conditions: other, 1 h; procedure, shortened: as §2
Mus musculus [18] = assay: Brain efflux index in wild-type mouse assessed as transport of compound from ipsilateral cerebrum to the circulating blood across the blood-brain barrier at 10 nCi/ml, intracerebral microinjection after 30 mins in presence of 1 mM unlabelled compound; conditions: other, 0.5 h
[19] = Elimination half life in mouse brain at 10 nCi/ml, icv; type: ADME, organism-based; conditions: icv or intrathecal, read-out: beta t1/2 (converted)
Procedure, shortened: (§3)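 Intracerebral microinjection into the S2 cortex of anaesthetized mice, 0.2 µL of [3H]-drug (10 nCi/ml) with [14C]-carboxyl-inulin in ECF buffer. Ipsilateral cerebrum radioactivity was followed over time, up to 60 min for methotrexate. Elimination rate constant keff came from regression of percent remaining versus time, and half-life from keff. n=3-4.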

[20] = Drug uptake in mouse brain ipsilateral cerebrum assessed as radiolabelled compound after 30 mins at 0.1 uM, intracerebral microinjection in presence of 50 mM unlabelled compound; type: ADME, tissue-based; conditions: in vivo, other, 0.5 h; procedure, shortened: as §1
[21] = Drug uptake in mouse cerebrum
Brain [22] = assay: Ratio of efflux clearance to clearance in brain measured in mouse at 0.3 uCi/ml by in vitro brain slice uptake technique; type: ADME, tissue-based
Mus musculus [23] = assay: Brain efflux index in Mrp2 deficient mouse assessed as transport of compound from ipsilateral cerebrum to the circulating blood across the blood-brain barrier at 10 nCi/ml, intracerebral microinjection after 30 mins relative to wild type; conditions: other, 0.5 h
Brain [24] = assay: Elimination half life in mouse brain; type: ADME, tissue-based; conditions: in vivo; procedure, shortened: as §3

Drug uptake [1] [%] | k el [2] [s⁻¹] | Drug uptake [3] [%] | BEI (Mus musculus [4]) [%] | BEI (Mus musculus [6]) [%] | BEI (Mus musculus [7]) [%] | BEI (Mus musculus [8]) [%] | Drug uptake [11] [%] | CL (Brain [13]) [µL/min/g] | BEI (Mus musculus [14]) [%] | BEI (Mus musculus [15]) [%] | BEI (Mus musculus [16]) [%] | BEI (Mus musculus [17]) [%] | half-life [19] [min] | Structure (SMILES) | further results
72.4 | 0.000297 | 90 | 25 | 89.7 | 56.5 | 43.9 | 51.1 | 11.04 | 48.9 | 27.6 | 12.2 | 58.3 | 39 | Nc1nc2[nH]cc(CCc3ccc(C(=O)N[C@@H](CCC(=O)O)C(=O)O)cc3)c2c(=O)[nH]1 [PEMETREXED] | Drug uptake [5]: 71.7%; BEI (Mus musculus [9]): 57.8%; BEI (Mus musculus [10]): 8.8%; BEI (Mus musculus [12]): 4.3%; BEI (Mus musculus [18]): 28.3%; Drug uptake [20]: 95.7%
75.8 | 0.000397 | 90 | 21.4 | 72.7 | 37.9 | 46.4 | 36.2 | 20.23 | 63.8 | 24.2 | 13.7 | 57.2 | 28.8 | CN(Cc1cnc2nc(N)nc(N)c2n1)c1ccc(C(=O)N[C@@H](CCC(=O)O)C(=O)O)cc1 [METHOTREXATE] | Drug uptake [21]: 3.2%; Ratio (Brain [22]): 0.05; BEI (Mus musculus [23]): 90%
– | – | – | – | – | – | – | – | – | – | – | – | – | – | CCCC(CCC)C(=O)O [VALPROIC ACID] | beta t1/2 (Brain [24]): 2 min
